The subject of assay [1] is CHO-AA8. In words: Concentration of the drug to inhibit chinese hamster ovary derived cell (AA8) growth in culture. The class given is functional, cell-based. As to conditions: Cricetulus griseus. In outline:
(§1)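 AA8 (wild-type) and UV4 (mutant) lines maintained in log phase in Alpha MEM with 10% fetal calf serum. Drug exposure for 18 h, ended by three washes in fresh medium, then a further 72 h growth. Cell density read by methylene blue staining. IC50 is the nominal concentration giving 50% of control density, with eight controls per plate. HF = IC50(AA8)/IC50(UV4).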

The test system of assay [2] is CHO-AA8. In words: (§2) Hypersensitivity factor(HF) was determined as ratio of IC50(AA8) to IC50(UV4). The class given is functional, Cricetulus griseus. In outline: as §1
Assay [3] has as its system Nucleic Acid. In words: (§3) Intrinsic association constant for reversible binding of compounds to calf thymus DNA at 20 degree C. The following applies: Bos taurus. The class given is nucleic-acid assay.
The species named for assay [4] is Mus musculus. In words: Tested for percentage increase in lifespan of drug-treated tumor-bearing animals when treated at optimal dose. The class given is functional. In outline: (§4)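 P388 leukemia: 10^6 tumor cells inoculated intraperitoneally. 24 h later (day 1), a single intraperitoneal dose in 0.1 mL of 30% v/v EtOH/water. The optimal dose is given in mg/kg. ILS is the percentage increase in lifespan at the optimal dose; ILS > 20% is considered significant. Groups of 6 animals, with long-term survivors counted.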

Assay [5] relates to Mus musculus. Kind of assay: Tested for the intraperitoneal optimal dose of 0.1 mL in tumor cells. The class given is functional. In outline: as §4
Another assay deals with P388. Kind of assay: Concentration of the drug to inhibit wild type P388 murine leukemia cell growth in culture. The class given is functional, cell-based. As to conditions: Mus musculus. The method in brief:
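P388 cells maintained in log phase in RPMI 1640 with 10% fetal calf serum. Drug present throughout 72 h growth. Final density read by a modified MTT method. IC50 is the nominal concentration reducing cell density to 50% of controls, with eight control cultures per plate.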

For assay [6], the system named is Nucleic Acid. The assay is described as §3. The class given is functional. Also noted: scale not given here. As to conditions: Bos taurus.
A short description of assay [7]: as §2. The class given is functional. In outline: as §1
The species entered for assay [8] is Mus musculus. Kind of assay: Tested for percentage increase in lifespan of drug-treated tumor-bearing animals when treated at optimal dose; NA=Inactive. The class given is functional, organism-based. The method in brief: as §4
Assay [9] is filed under the species Mus musculus. Kind of assay: Tested for percentage increase in lifespan of drug-treated tumor-bearing animals when treated at optimal dose; Inactive. The class given is functional, organism-based. The method in brief: as §4

The source made the active and inactive calls.

On to `CCN(CC)c1ccc(-c2nc3cc(-c4nc5cc(N6CCN(C)CC6)ccc5[nH]4)ccc3[nH]2)cc1`, for which the IC50 (commonly the concentration that gives 50% inhibition) with CHO-AA8 [1] stood at 10000 nM; in the assay with P388, 1200 nM. Further, in the assay on CHO-AA8 [2], the Ratio was 1.5. In addition, the DNA binding with Nucleic Acid [3] was 6.24 log M-1. Besides, the ILS (as a rule, how much longer treated animals lived than controls) in the assay filed under Mus musculus [4] came to 50%. Also, the OD in the assay on Mus musculus [5] was 20 mg/kg.
In the case of `CN1CCN(c2ccc3[nH]c(-c4ccc5[nH]c(Cc6ccc(N(CCCl)CCCl)cc6)nc5c4)nc3c2)CC1`, the results for the IC50 with CHO-AA8 [1] and in the assay on P388 were 1500 nM and 850 nM, respectively. This compound also showed a DNA binding in the assay with Nucleic Acid [6] of 6.73 M⁻¹. Moreover, the ILS in the assay listed under Mus musculus [4] came out at 71%. This compound also displayed an OD with Mus musculus [5] of 13.3 mg/kg. In addition, in [7], the Ratio was found to be 59.
Consider `CN1CCN(c2ccc3[nH]c(-c4ccc5[nH]c(-c6ccc(N(C)CCCl)cc6)nc5c4)nc3c2)CC1`, for which the IC50 in the assay on CHO-AA8 [1] was 5750 nM; in the assay with P388 it was 500 nM. Also, the ILS in the assay filed under Mus musculus [4] came to 86%. In the assay on Mus musculus [5], this compound showed an OD of 30 mg/kg. Further, the Ratio in assay [7] came out at 14.
In turn, `CCN(CCCl)c1cc(CN(C)C)cc(NC(=O)c2ccc(C(=O)Nc3cc(CN(C)C)cc(N(CC)CCCl)c3)cc2)c1` yielded a half-maximal inhibitory concentration (IC50) with P388 of 7000 nM.
As for `CN1CCN(c2ccc3[nH]c(-c4ccc5[nH]c(-c6ccc(N(CCCl)CCCl)cc6)nc5c4)nc3c2)CC1`, the IC50 is 1680 nM with CHO-AA8 [1] and 800 nM in the assay on P388. Further, in the assay on CHO-AA8 [2], the Ratio is recorded as 24. Moreover, in the assay on Nucleic Acid [3], the DNA binding is 7.52 log M-1. In the assay filed under Mus musculus [4], this compound gave an ILS of 106%. In the assay with Mus musculus [5], this compound yielded an OD of 30 mg/kg.
`CN1CCN(c2ccc3[nH]c(-c4ccc5[nH]c(CCCCCCc6ccc(N(CCCl)CCCl)cc6)nc5c4)nc3c2)CC1`: the concentration for half-maximal inhibition (IC50) in the assay with CHO-AA8 [1] is 400 nM; in the assay on P388, 60 nM. The compound also registered a DNA binding in the assay on Nucleic Acid [6] of 3.89 M⁻¹. This compound returned an ILS in the assay listed under Mus musculus [4] of 23%. The compound further came in with an OD in the assay with Mus musculus [5] of 8.9 mg/kg. The Ratio in assay [7] amounted to 20.
Take `CN1CCN(c2ccc3[nH]c(-c4ccc5[nH]c(CCc6ccc(N(CCCl)CCCl)cc6)nc5c4)nc3c2)CC1`: the IC50 in the assay with CHO-AA8 [1] was 330 nM; in the assay on P388 it was 10 nM. For the same compound, the DNA binding with Nucleic Acid [6] amounted to 6.3 M⁻¹. Besides, the increase in life span (ILS) in the assay filed under Mus musculus [4] amounted to 52%. Further, the OD in the assay on Mus musculus [5] came out at 3.9 mg/kg. Moreover, the Ratio in assay [7] was determined as 47.
As for `CN1CCN(c2ccc3[nH]c(-c4ccc5[nH]c(-c6ccc(O)cc6)nc5c4)nc3c2)CC1` [HOECHST 33258], the DNA binding in the assay with Nucleic Acid [3] was 1.82 log M-1. The ILS entry in the assay listed under Mus musculus [8] was “inactive”. The same compound came in with an OD with Mus musculus [5] of 20 mg/kg. The compound further registered an IC50 in the assay on P388 of 1200 nM.
Turning to `CN1CCN(c2ccc3[nH]c(-c4ccc5[nH]c(CCCc6ccc(N(CCCl)CCCl)cc6)nc5c4)nc3c2)CC1`, the IC50 in the assay on CHO-AA8 [1] stood at 1320 nM; in the assay on P388, 20 nM. Moreover, the DNA binding in the assay with Nucleic Acid [6] turned out to be 4.55 M⁻¹. Moreover, the ILS entry in the assay listed under Mus musculus [9] was “inactive”. The same compound registered an OD in the assay on Mus musculus [5] of 5.9 mg/kg. Also, the Ratio in assay [7] is 46.

(Values after ChEMBL document CHEMBL1127289, “DNA-directed alkylating agents. 6. Synthesis and antitumor activity of DNA minor groove-targeted aniline mustard analogues of pibenzimol (Hoechst 33258)” (J Med Chem, 1994).)
